According to ChEMBL document CHEMBL4257587 (J Med Chem, 2018):
Converted amounts (≈) assume the structure as drawn. The source made the active and inactive calls.

Experiments:
[1] = tested on: Mycobacterium tuberculosis; assay: Antimycobacterial activity against Mycobacterium tuberculosis H37Rv ATCC 25618 after 6 days by resazurin-based assay; type: functional; details: H37Rv ATCC 25618, 144 h
physchem = details: buffer, pH 7.4
[2] = Intrinsic clearance in mouse liver microsomes at 0.5 uM preincubated with NADPH and measured up to 30 mins by LC-MS/MS analysis; type: ADME, microsome
[3] = Intrinsic clearance in human liver microsomes at 0.5 uM preincubated with NADPH and measured up to 30 mins by LC-MS/MS analysis; type: ADME, microsome
HepG2 [4] = assay: Cytotoxicity against human HepG2 cells assessed as effect on mitochondrial membrane potential after 48 hrs by TMRM-staining based cell health assay; type: ADME; details: HepG2, 48 h
HepG2 [5] = assay: cells; type: ADME, cell-based; details: Homo sapiens, HepG2, 48 h
HepG2 [6] = assay: Cytotoxicity against human HepG2 cells assessed as effect on membrane permeability after 48 hrs by TOTO-3 iodide-staining based cell health assay; type: ADME; details: HepG2, 48 h
[7] = tested on: Mycobacterium tuberculosis; assay: Antibacterial activity against Mycobacterium tuberculosis H37Rv infected in C57BL/6 mouse assessed as reduction in colony forming units administered orally once daily for 8 days starting following day after infection and measured at 24 hrs post last dose relative to untreated control; type: functional
Method in brief: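 Female C57BL/6 mice, 8−10 weeks old, infected intratracheally with 100 000 CFU of H37Rv. Oral dosing once daily for 8 days began 1 day post-infection. Lungs were harvested 24 h after the last dose, homogenised and plated on 7H11 with 10% OADC and 0.4% charcoal for 18 days at 37 °C. Log10 CFU was fitted to a sigmoidal dose-response curve, and ED99 was defined as a 2-log CFU drop versus untreated.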

[8] = AUC in C57BL/6 mouse at 18.7 mg/kg, po via gavage by LC-MS/MS analysis; type: ADME, organism-based; details: in vivo
[9] = Cmax in C57BL/6 mouse at 18.7 mg/kg, po via gavage by LC-MS/MS analysis; type: ADME, organism-based; set-up: dose 18.7 mg/kg, route oral; details: in vivo
[10] = Clearance in C57BL/6 mouse at 3.6 mg/kg, iv by LC-MS/MS analysis; type: ADME, organism-based; details: in vivo
Method in brief: (§1)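 Female C57BL/6 mice (18−20 g), single intravenous dose in 5% DMSO/20% Encapsin. Tail-vein whole blood (25 μL) was taken from each mouse (n = 5) at 5, 15 and 30 min and 1, 2, 4 and 8 h postdose, and compound concentration was measured in peripheral whole blood.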

[11] = Half life in C57BL/6 mouse at 3.6 mg/kg, iv by LC-MS/MS analysis; type: ADME, organism-based; details: in vivo; method in brief: as §1
[12] = Oral bioavailability in C57BL/6 mouse at 18.7 mg/kg via gavage by LC-MS/MS analysis; type: ADME, organism-based; details: in vivo
[13] = Volume of distribution at steady state in C57BL/6 mouse at 3.6 mg/kg, iv by LC-MS/MS analysis; type: ADME, organism-based; details: in vivo, read-out: Vdss; method in brief: as §1

SMILES	MIC90 [1] [µM]	CLH [2] [mL/min/g]	CLH [3] [mL/min/g]	IC50 (HepG2 [4]) [µM]	IC50 (HepG2 [5]) [µM]	IC50 (HepG2 [6]) [µM]	further results
c1ccc(CN2CCC3(CC2)OCCc2sccc23)cc1	> 5						
O=C(c1ccc2c(c1)OCCO2)N1CCC2(CC1)OCCc1sccc12	> 80						
CC1(CCNCc2ccc3c(c2)OCCO3)OCCc2sccc21 (centres undefined)	> 5						
CC(C)(C)c1ccc(CN2CCC3(CCOCC3)CC2)cc1	5 (≈ 1.51 µg/mL)	2.25	0.95	> 200	> 200	> 200	solubility kinetic at 1 h (physchem): ≥ 399 µM
FC(F)(F)Oc1ccc(Oc2ccc(CN3CCCCC3)cc2)cc1	> 5			49.5	44.2	46.3	solubility kinetic at 1 h (physchem): 156 µM (≈ 54.8 µg/mL)
FC(F)(F)Oc1ccc(Oc2ccc(CN3CCC4(CCNC4)CC3)cc2)cc1	> 5			6.6	4.9	5.7	solubility kinetic at 1 h (physchem): 117 µM (≈ 47.6 µg/mL)
Clc1ccc2c(CN3CCC4(CC3)OCCc3sccc34)c[nH]c2c1	0.31 (≈ 0.116 µg/mL)	10.3	1.3				
FC(F)(F)Oc1ccc(Oc2ccc(CN3CCC4(CCCO4)CC3)cc2)cc1	1.3 (≈ 0.53 µg/mL)	0.6	1.5	141	96.9	133	
O=C(Nc1ccc2c(c1)OCCO2)N1CCC2(CC1)OCCc1sccc12	> 10						
NNC(=O)c1ccncc1							Activity [7]: Active
FC(F)(F)Oc1ccc(Oc2ccc(CN3CCC4(CC3)OCCCO4)cc2)cc1	0.65 (≈ 0.275 µg/mL)	< 0.5	< 0.5	28.8	26.3	25.7	solubility kinetic at 1 h (physchem): 53 µM (≈ 22.4 µg/mL)
Cc1cccc(CN2CCC3(CC2)OCCc2sccc23)c1	0.63 (≈ 0.197 µg/mL)	> 30	5.2				
Cc1cc(CN2CCC3(CC2)OCCc2sccc23)c(C)n1-c1ccccc1	3 (≈ 1.18 µg/mL)						
c1ccc(Oc2ccc(CN3CCC4(CC3)OCCc3sccc34)cc2)cc1	0.05 (≈ 0.0196 µg/mL)	28.8	12				AUC [8]: 0.1 µg·h/mL; Cmax [9]: 0.05 µg/mL; clearance [10]: 4.06 L/h/kg; half-life [11]: 3.9 h; bioavailability [12]: 1.5%; Vd [13]: 19.4 L/kg
FC(F)(F)Oc1ccc(Oc2ccc(CN3CCC4(CC3)OCCO4)cc2)cc1	> 5			53.8	46.9	49.8	solubility kinetic at 1 h (physchem): 52 µM (≈ 21.3 µg/mL)
Cc1cc(CN2CCC3(CC2)OCCc2sccc23)c(C)n1-c1ccccn1	14 (≈ 5.51 µg/mL)						
c1ccc2oc(CN3CCC4(CC3)OCCc3ccsc34)cc2c1	> 100						
c1cc2c(s1)CCOC21CCNCC1	> 5						
c1cc2c(s1)CCOC21CCN(Cc2cnc3c(c2)OCCO3)CC1	> 5						
c1cc2c(s1)CCOC21CCN(Cc2ccc3c(c2)CCCO3)CC1	0.23 (≈ 0.0818 µg/mL)	> 30	2.9				
CC(C)(C)c1ccc(CN2CCC3(CCCOC3)CC2)cc1	0.63 (≈ 0.19 µg/mL)	48	7.3	> 200	> 200	> 200	solubility kinetic at 1 h (physchem): 363 µM (≈ 109 µg/mL)
CC(C)(C)c1ccc(CN2CCC3(CC2)OCCc2sccc23)cc1	0.02 (≈ 0.00711 µg/mL)	> 30	9.9				
O=C1OCCC12CCN(Cc1ccc(Oc3ccc(OC(F)(F)F)cc3)cc1)CC2	> 5			> 200	74.1	75.9	solubility kinetic at 1 h (physchem): 121 µM (≈ 51 µg/mL)
COc1ccc2c(c1)CCOC21CCN(Cc2ccc3c(c2)OCCO3)CC1	> 10						
